According to ChEMBL document CHEMBL3407422, “2-(2-oxo-morpholin-3-yl)-acetamide derivatives as broad-spectrum antifungal agents” (J Med Chem, 2015):
Values after ≈ are worked out from the molar mass of the structure shown.

tested on: Candida albicans; experiment: Antifungal activity against Candida albicans SC5314 after 24 hrs; type: functional
How it was run: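 Overnight YPD cultures diluted in PBS (1/200 for C. albicans, 1/400 for C. glabrata). Cells treated with compound, or 2.5% DMSO as solvent control, for 24 h at 37 °C. CFUs then counted; MFC is the concentration giving 99% killing of the inoculum.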

Compound	MFC99 [µg/mL]
CCN1CC(C)(C)OC(=O)C1CC(=O)Nc1ccncn1 (stereo unspecified)	>50
CC(C)c1ccc(NC(=O)CC2C(=O)OC(C)(C)CN2C(C)C)cc1 (stereo unspecified)	>25
CCCN1CC(C)(C)OC(=O)C1CC(=O)Nc1ccc(C(C)C)cc1 (stereo unspecified)	>25
CC(C)c1ccc(NC(=O)CC2C(=O)OC(C)(C)CN2Cc2ccccc2)cc1 (stereo unspecified)	>50
CC(C)c1ccc(NC(=O)CC2C(=O)OC(C)(C)CN2CCF)cc1 (stereo unspecified)	>25
CCN1CC(CC)(CC)OC(=O)C1CC(=O)Nc1ccc(C(C)C)cc1 (stereo unspecified)	>25
CCN1CC(C)(C)OC(=O)C1CC(=O)N1CCOCC1 (stereo unspecified)	>50
CCCNC(=O)CC1C(=O)OC(C)(C)CN1CC (stereo unspecified)	25 (≈ 97.5 µM)
CCN1CC(C)(C)OC(=O)C1CC(=O)Nc1ccc2scnc2c1 (stereo unspecified)	>50
CCN1CC(C)(C)OC(=O)C1CC(=O)NCc1ccc(Cl)c(Cl)c1 (stereo unspecified)	12.5 (≈ 33.5 µM)
CC(C)c1ccc(NC(=O)CC2C(=O)OC(C)(C)CN2CC(F)(F)F)cc1 (stereo unspecified)	>25
CCN1CC(C)(C)OC(=O)C1CC(=O)NCC1CCCCC1 (stereo unspecified)	25 (≈ 80.5 µM)
CCN1CC(C)(C)OC(=O)C1CC(=O)NC1CCCC1 (stereo unspecified)	50 (≈ 177 µM)
CCN1CC(C)(C)OC(=O)C1CC(=O)NCCc1ccccc1 (stereo unspecified)	25 (≈ 78.5 µM)
CCN1CC(C)(C)OC(=O)C1CC(=O)Nc1ccnn1C (stereo unspecified)	>50
CCN1CC(C)(C)OC(=O)C1CC(=O)NCCC(C)(C)C (stereo unspecified)	25 (≈ 83.8 µM)
CCN1CC(C)(C)OC(=O)C1CC(=O)NCc1cccc(OC)c1 (stereo unspecified)	25 (≈ 74.8 µM)
CC(C)c1ccc(NC(=O)CC2NCC(C)(C)OC2=O)cc1 (stereo unspecified)	>25
CCN1CC(C)(C)OC(=O)C1CC(=O)NCc1cccc(C)c1 (stereo unspecified)	12.5 (≈ 39.3 µM)
CCN1CC(C)(C)OC(=O)C1CC(=O)Nc1c(C)noc1C (stereo unspecified)	>50
CCN1CC(C)(C)OC(=O)C1CC(=O)NCc1cccc(Cl)c1 (stereo unspecified)	6.25 (≈ 18.4 µM)

Compound	MFC99 [µg/mL]
CC(C)c1ccc(NC(=O)CC2C(=O)OC(C)(C)CN2C2CCCC2)cc1 (stereo unspecified)	>25
CCN1CCOCC1CC(=O)Nc1ccc(C(C)C)cc1 (stereo unspecified)	>50
CCN1CC(C)(C)OC(=O)C1CC(=O)Nc1ccncc1 (stereo unspecified)	>50
CCN1CC(C)(C)OC(=O)C1CC(=O)NCc1ccccc1 (stereo unspecified)	12.5 (≈ 41.1 µM)
CC(C)c1ccc(NC(=O)CC2C(=O)OC(C)(C)CN2C2CC2)cc1 (stereo unspecified)	>25
CCN(CC)C(=O)CC1C(=O)OC(C)(C)CN1CC (stereo unspecified)	>50
CCN1CC(C)(C)OC(=O)C1CC(=O)NC1CCCCC1 (stereo unspecified)	50 (≈ 169 µM)
CCN1CC(C)(C)OC(=O)C1CC(=O)NCc1cccc(C(F)(F)F)c1 (stereo unspecified)	25 (≈ 67.1 µM)
CCN1CC(C)(C)OC(=O)C1CC(=O)NCc1ccco1 (stereo unspecified)	50 (≈ 170 µM)
CCN1CC(C)(C)OC(=O)C1CC(=O)NCc1ccccc1Cl (stereo unspecified)	25 (≈ 73.8 µM)
C[C@@H]1[C@H](O)[C@@H](C)/C=C/C=C/C=C/C=C/C=C/C=C/C=C/[C@H](O[C@@H]2O[C@H](C)[C@@H](O)[C@H](N)[C@@H]2O)C[C@@H]2O[C@](O)(C[C@@H](O)C[C@@H](O)[C@H](O)CC[C@@H](O)C[C@@H](O)CC(=O)O[C@H]1C)C[C@H](O)[C@H]2C(=O)O [AMPHOTERICIN B]	1.6 (≈ 1.73 µM)
CCN1C(CC(=O)Nc2ccc(C(C)C)cc2)C(=O)OC(C)(C)C1(C)C (stereo unspecified)	>25
CC(C)c1ccc(NC(=O)CC2C(=O)OC(C)(C)CN2C)cc1 (stereo unspecified)	>25
CC(C)c1ccc(NC(=O)CC2C(=O)OC(C)(C)CN2c2ccccc2)cc1 (stereo unspecified)	>50
CCN1CC(C)(C)OC(=O)C1CC(=O)NCc1cccs1 (stereo unspecified)	25 (≈ 80.5 µM)
CCN1CC(C)(C)OC(=O)C1CC(=O)Nc1cccnc1 (stereo unspecified)	>50
CCN1CC(C)(C)OC(=O)C1CC(=O)Nc1ccccn1 (stereo unspecified)	>50
CC(=O)N1CC(C)(C)OC(=O)C1CC(=O)Nc1ccc(C(C)C)cc1 (stereo unspecified)	>25
CCNC(=O)CC1C(=O)OC(C)(C)CN1CC (stereo unspecified)	50 (≈ 206 µM)
CCN1CC(C)(C)OC(=O)C1C(C)(C)C(=O)Nc1ccc(C(C)C)cc1 (stereo unspecified)	>50
